How the values were obtained:
[1] = Stability of compound in 0.5M phosphate citric acid buffer assessed as drug degradation at 0.5 mM at pH 7.4 at 37 degC for 48 hrs by HPLC-UV analysis; format: physicochemical; settings: read-out: Drug degradation
How it was run: (§1)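 Aliquots over time quenched to pH 1.5 with HCl, quantified by HPLC against standard curves (peak area ratio to DMPA). k from slope of ln(C/Co) versus time, pseudo-first-order; half-life derived.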

[2] = Stability of compound in 0.5M phosphate citric acid buffer assessed as autoxidative conversion at 0.1 mM at pH 7.4 at 37 degC for 90 mins by HPLC-UV analysis; format: physicochemical; settings: pH 7.4, 1.5 h, 100 µM
How it was run: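 Incubated 90 min at 37 °C. Dibenzocyclooctadiene formation monitored by HPLC, with products examined by MS and NMR. NDGA served as positive control.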

[3] = Drug degradation in 0.5M phosphate citric acid buffer at 0.5 mM at pH 7.4 at 37 degC by HPLC-UV analysis; format: physicochemical; settings: pH 7.4, 500 µM; how it was run: as §1
[4] = Half life of the compound in 0.5M phosphate citric acid buffer at 0.5 mM at pH 7.4 at 37 degC by HPLC-UV analysis; format: ADME; how it was run: as §1
[5] = Stability of compound assessed as formation of 5,6,7,8-Tetrahydro-dibenzo[a,c]cyclooctene-2,3,10,11-tetraol in phosphate citric acid buffer at pH 7.4 at 37 degC by HPLC-UV analysis relative to NDGA; format: physicochemical
How it was run: (§2)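 Formation rate of the dibenzocyclooctadiene inferred from loss of the parent substrate (0.5 mM, DMPA internal standard) in phosphate–citric acid buffer (0.5 M, pH 7.4) at 37 °C. Aliquots acidified to pH 1.5 with HCl and analysed by HPLC; first-order k from ln(C/Co) versus time, relative rate versus NDGA.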

[6] = Stability of compound assessed as formation of 5,6,7,8-Tetrahydro-dibenzo[a,c]cyclooctene-2,3,10,11-tetraol in phosphate citric acid buffer at pH 7.4 at 37 degC by HPLC-UV analysis; format: physicochemical; how it was run: as §2
[7] = Stability of compound assessed as level of starting material at 37 degC for 6 hrs in presence of 20 fold excess of glutathione; format: physicochemical; settings: read-out: Stability
How it was run: (§3)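 Substrate and DMPA internal standard, 0.5 mM each, incubated in phosphate–citrate buffer (0.5 M, pH 7.4) at 37 °C for 6 h with or without 20-fold excess glutathione. Samples acidified to pH 1.5 and analysed directly by HPLC and ESI-MS. Relative percentage of starting material, cyclised product and adduct reported.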

[8] = Stability of compound assessed as level of starting material at 37 degC for 6 hrs in absence of glutathione; format: physicochemical; settings: read-out: Stability; how it was run: as §3
[9] = Dissociation constant, pKa of compound; format: physicochemical
[10] = Stability of compound assessed as formation of cNDGA in phosphate citric acid buffer at pH 7.4 at 37 degC by HPLC-UV analysis; format: physicochemical; how it was run: as §2
[11] = Drug degradation in phosphate citric acid buffer at pH 7.4 at 37 degC at 0.5 mM by HPLC-UV analysis; format: physicochemical; settings: pH 7.4, 500 µM; how it was run: as §1
[12] = Drug degradation in phosphate citric acid buffer at pH 7.4 at 37 degC by HPLC-UV analysis relative to cNDGA; format: physicochemical
How it was run: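 Cyclised dibenzocyclooctadiene derivative (0.5 mM) with DMPA internal standard incubated in phosphate–citric acid buffer (0.5 M, pH 7.4) at 37 °C; aliquots acidified to pH 1.5 and parent loss followed by HPLC. First-order rate constant from ln(C/Co) versus time, expressed relative to cNDGA.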

Compound	K [3] [×10⁻⁵ /s]	half-life at 500 µM [4] [h]	Drug metabolism [2]	also measured
CC(Cc1cccc(O)c1)C(C)Cc1cccc(O)c1 (centres undefined)	–	–	metabolite_detected	degraded at 48 h, 500 µM [1]: < 5%
COc1cc(CC(C)C(C)Cc2ccccc2)ccc1O (centres undefined)	3.5	5.49	metabolite_detected	–
CC(Cc1ccccc1)C(C)Cc1ccc(O)c(O)c1 (centres undefined)	4.56	4.22	metabolite_detected	–
CC(Cc1ccc(O)c(O)c1)C(C)Cc1ccc(O)c(O)c1 (centres undefined) [NORDIHYDROGUAIARETIC ACID]	4.88	3.94	metabolite_detected	pKa [9]: 9.3; remaining at 6 h [7]: 87.1%; K [10]: 2.78 ×10⁻⁵ /s; remaining at 6 h [8]: 66.9%
Oc1cc2c(cc1O)-c1cc(O)c(O)cc1CCCC2	–	–	–	K [11]: 1.75 ×10⁻⁵ /s; Ratio [12]: 3.7
CC1Cc2cc(O)c(O)cc2-c2cc(O)c(O)cc2CC1C (centres undefined)	–	–	–	K [11]: 0.47 ×10⁻⁵ /s

The next lines start with results.

K [3] [×10⁻⁵ /s]	half-life at 500 µM [4] [h]	Compound	Drug metabolism [2]	also measured
2.87	6.7	COc1cc(CC(C)C(C)Cc2ccc(O)c(OC)c2)ccc1O (centres undefined) [DIHYDROGUAIARETIC ACID]	metabolite_detected	–
4.16	4.62	COc1ccc(CC(C)C(C)Cc2ccc(O)c(O)c2)cc1OC (centres undefined)	metabolite_detected	–
13.1	1.47	Oc1ccc(CCCCc2ccc(O)c(O)c2)cc1O	metabolite_detected	Ratio [5]: 3.1; K [6]: 8.7 ×10⁻⁵ /s; remaining at 6 h [7]: 95.5%; remaining at 6 h [8]: 8.52%
4.11	4.68	COc1ccc(CC(C)C(C)Cc2ccc(OC)c(O)c2)cc1O (centres undefined)	metabolite_detected	–

Reference: ChEMBL document CHEMBL3627654, “Ring substitution influences oxidative cyclisation and reactive metabolite formation of nordihydroguaiaretic acid analogues” (Bioorg Med Chem, 2015)
